Results: ChEMBL document CHEMBL4033712, “Synthesis and biological evaluation of new C-12(α/β)-(N-) sulfamoyl-phenylamino-14-deoxy-andrographolide derivatives as potent anti-cancer agents” (Bioorg Med Chem Lett, 2017)

How the values were obtained:
Type in all cases: functional
SK-OV-3 = assay: Growth inhibition of human SKOV3 cells incubated for 48 hrs by sulforhodamine B assay; conditions: SK-OV-3, 48 h
Outline: (§1)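 NCI 60 human tumour cell line panel, five-dose study at 0.01, 0.1, 1, 10 and 100 µM, 48 h incubation. Sulforhodamine B protein-binding dye end point. GI50 (50% decrease in net cell growth), TGI (total growth inhibition) and LC50 (net 50% loss of initial cells) read from log concentration versus % growth inhibition curves.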

NCI-H522 = assay: Growth inhibition of human NCI-H522 cells incubated for 48 hrs by sulforhodamine B assay; conditions: NCI-H522, 48 h
Outline: (§2)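 NCI-60 five-dose screen at 0.01, 0.1, 1, 10 and 100 µM, 48 h incubation, sulforhodamine B end point. GI50 (50% decrease in net growth), TGI (total growth inhibition) and LC50 (net 50% loss of initial cells) taken from log concentration versus % growth inhibition curves.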

OVCAR-8 = assay: Growth inhibition of human OVCAR8 cells incubated for 48 hrs by sulforhodamine B assay; conditions: OVCAR-8, 48 h; outline: as §2
UACC-62 = assay: Growth inhibition of human UACC62 cells incubated for 48 hrs by sulforhodamine B assay; conditions: UACC-62, 48 h; outline: as §1
HOP-92 = assay: Anticancer activity against human HOP92 cells assessed as cell growth at 10 uM after 48 hrs by sulforhodamine B assay relative to control; conditions: HOP-92, 48 h, read-out: Activity
Outline: (§3)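 Single-dose NCI-60 panel screen: compound added at 10 µM and the culture incubated 48 h. The end point was read by protein staining with sulforhodamine B. The value is percent growth of treated cells relative to untreated control cells, reported as a mean graph across the panel.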

MOLT-4 = assay: Growth inhibition of human MOLT4 cells incubated for 48 hrs by sulforhodamine B assay; conditions: MOLT-4, 48 h; outline: as §2
HOP-62 = assay: Growth inhibition of human HOP62 cells incubated for 48 hrs by sulforhodamine B assay; conditions: HOP-62, 48 h; outline: as §2
SK-MEL-5 = assay: Growth inhibition of human SK-MEL-5 cells incubated for 48 hrs by sulforhodamine B assay; conditions: SK-MEL-5, 48 h; outline: as §1
HCT-15 = assay: Growth inhibition of human HCT15 cells incubated for 48 hrs by sulforhodamine B assay; conditions: HCT-15, 48 h; outline: as §2
U-251 = assay: Growth inhibition of human U251 cells incubated for 48 hrs by sulforhodamine B assay; conditions: U-251, 48 h; outline: as §1
SF-295 = assay: Growth inhibition of human SF295 cells incubated for 48 hrs by sulforhodamine B assay; conditions: SF-295, 48 h; outline: as §1
M14 = assay: Growth inhibition of human M14 cells incubated for 48 hrs by sulforhodamine B assay; conditions: M14, 48 h; outline: as §2
RXF 393 = assay: Growth inhibition of human RXF393 cells incubated for 48 hrs by sulforhodamine B assay; conditions: RXF 393, 48 h; outline: as §1
SF-539 = assay: Anticancer activity against human SF539 cells assessed as cell growth at 10 uM after 48 hrs by sulforhodamine B assay relative to control; conditions: SF-539, 48 h, read-out: Activity; outline: as §3
MDA-MB-435 = assay: Growth inhibition of human MDA-MB-435 cells incubated for 48 hrs by sulforhodamine B assay; conditions: MDA-MB-435, 48 h; outline: as §2
NCI-H226 = assay: Growth inhibition of human NCI-H226 cells incubated for 48 hrs by sulforhodamine B assay; conditions: NCI-H226, 48 h; outline: as §2
NCI-H23 = assay: Growth inhibition of human NCI-H23 cells incubated for 48 hrs by sulforhodamine B assay; conditions: NCI-H23, 48 h; outline: as §2
T47D = assay: Growth inhibition of human T47D cells incubated for 48 hrs by sulforhodamine B assay; outline: as §1
SR = assay: Growth inhibition of human SR cells incubated for 48 hrs by sulforhodamine B assay; outline: as §1
OVCAR-3 = assay: Growth inhibition of human OVCAR3 cells incubated for 48 hrs by sulforhodamine B assay; conditions: OVCAR-3, 48 h; outline: as §2
UACC-257 = assay: Growth inhibition of human UACC257 cells incubated for 48 hrs by sulforhodamine B assay; conditions: UACC-257, 48 h; outline: as §1
NCI-H460 = assay: Growth inhibition of human NCI-H460 cells incubated for 48 hrs by sulforhodamine B assay; conditions: NCI-H460, 48 h; outline: as §2
CAKI-1 = assay: Growth inhibition of human Caki1 cells incubated for 48 hrs by sulforhodamine B assay; conditions: CAKI-1, 48 h; outline: as §2
MCF7 = assay: Growth inhibition of human MCF7 cells incubated for 48 hrs by sulforhodamine B assay; conditions: MCF7, 48 h; outline: as §2
RPMI-8226 = assay: Growth inhibition of human RPMI8226 cells incubated for 48 hrs by sulforhodamine B assay; conditions: RPMI-8226, 48 h; outline: as §1
SNB-19 = assay: Anticancer activity against human SNB19 cells assessed as cell growth at 10 uM after 48 hrs by sulforhodamine B assay relative to control; conditions: SNB-19, 48 h, read-out: Activity; outline: as §3
UO-31 = assay: Growth inhibition of human UO31 cells incubated for 48 hrs by sulforhodamine B assay; conditions: UO-31, 48 h; outline: as §1
EKVX = assay: Growth inhibition of human EKVX cells incubated for 48 hrs by sulforhodamine B assay; outline: as §2
[1] = read-out: LC50 (the source's name)

C=C1CC[C@@H]2[C@](C)(COC(C)=O)[C@H](OC(C)=O)CC[C@@]2(C)[C@H]1CC(Nc1ccc(S(=O)(=O)Nc2nccc(C)n2)cc1)C1=CCOC1=O (stereo partly drawn)
GI50 (SK-OV-3): 12.7 µM | TGI (SK-OV-3): 25.3 µM | CC50 (SK-OV-3; [1]): 50.3 µM | GI50 (NCI-H522): 1.26 µM | TGI (NCI-H522): 3.1 µM | CC50 (NCI-H522; [1]): 7.62 µM | GI50 (OVCAR-8): 2.61 µM | TGI (OVCAR-8): 8.56 µM | CC50 (OVCAR-8; [1]): 47.6 µM | GI50 (UACC-62): 2.38 µM | TGI (UACC-62): 7.12 µM | CC50 (UACC-62; [1]): 30.3 µM | growth at 10 µM (HOP-92): 71.6% | GI50 (MOLT-4): 3.22 µM | TGI (MOLT-4): 17.9 µM | CC50 (MOLT-4; [1]): > 100 µM | GI50 (HOP-62): 10.3 µM | TGI (HOP-62): 22.5 µM | CC50 (HOP-62; [1]): 49.3 µM | GI50 (SK-MEL-5): 3.79 µM | TGI (SK-MEL-5): 14 µM | CC50 (SK-MEL-5; [1]): 41.2 µM | GI50 (HCT-15): 1.79 µM | TGI (HCT-15): 4.24 µM | CC50 (HCT-15; [1]): 10.2 µM | GI50 (U-251): 3.17 µM | TGI (U-251): 10.7 µM | CC50 (U-251; [1]): 33.3 µM | GI50 (SF-295): 12.4 µM | TGI (SF-295): 25.6 µM | CC50 (SF-295; [1]): 52.9 µM | GI50 (M14): 2.81 µM | TGI (M14): 10.8 µM | CC50 (M14; [1]): 72.6 µM | GI50 (RXF 393): 2.33 µM | TGI (RXF 393): 4.18 µM | CC50 (RXF 393; [1]): 7.49 µM | growth at 10 µM (SF-539): -62.7% | GI50 (MDA-MB-435): 2.92 µM | TGI (MDA-MB-435): 10.4 µM | CC50 (MDA-MB-435; [1]): 34.2 µM | GI50 (NCI-H226): 2.33 µM | TGI (NCI-H226): 5.91 µM | CC50 (NCI-H226; [1]): > 100 µM | GI50 (NCI-H23): 3.78 µM | TGI (NCI-H23): 16 µM | CC50 (NCI-H23; [1]): 50.6 µM | GI50 (T47D): 2.77 µM | TGI (T47D): 8.33 µM | CC50 (T47D; [1]): > 100 µM | GI50 (SR): 0.75 µM | TGI (SR): > 100 µM | CC50 (SR; [1]): > 100 µM | GI50 (OVCAR-3): 1.76 µM | TGI (OVCAR-3): 3.36 µM | CC50 (OVCAR-3; [1]): 6.43 µM | GI50 (UACC-257): 4.8 µM | TGI (UACC-257): 16.4 µM | CC50 (UACC-257; [1]): 42.8 µM | GI50 (NCI-H460): 4.88 µM | TGI (NCI-H460): 18.3 µM | CC50 (NCI-H460; [1]): 53.9 µM | GI50 (CAKI-1): 3.56 µM | TGI (CAKI-1): 12.5 µM | CC50 (CAKI-1; [1]): 35.5 µM | GI50 (MCF7): 2.27 µM | TGI (MCF7): 12.5 µM | CC50 (MCF7; [1]): > 100 µM | GI50 (RPMI-8226): 1.95 µM | TGI (RPMI-8226): 6.84 µM | CC50 (RPMI-8226; [1]): > 100 µM | growth at 10 µM (SNB-19): 53.6% | GI50 (UO-31): 2.91 µM | LC50 (concentration giving net 50% loss of initial cells) (UO-31): 33.3 µM | TGI (UO-31): 10.6 µM | GI50 (EKVX): 13.9 µM | TGI (EKVX): 27.1 µM | CC50 (EKVX; [1]): 52.7 µM
